This is an account of results in ChEMBL document CHEMBL1142508, “3-Amino-2(5H)furanones as inhibitors of subgenomic hepatitis C virus RNA replication” (Bioorg Med Chem, 2008).

The nature of data set [1]: Cytotoxicity against human HBI10A cells after 20 hrs by MTS assay. It is filed as cell-based. An outline of the steps: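 MTS read-out in HBI10A replicon cells seeded at 1 × 10^4 per 100 µL D-MEM + 5% FBS. After 4 h at 37 °C, compounds added at final 10^3, 10^2, […]. Incubated 20 h at 37 °C, then MTS for a further 4 h. Stopped with 10% SDS; absorbance at 492 nm.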
The subject of a further data set is Hepatitis C virus. Description: Antiviral activity against HCV in human HBI10A cells by ELISA. Format: functional, organism-based, Hepacivirus hominis. The method in brief: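 HCV subgenomic replicon-bearing Huh-7-derived HBI10A cells kept in D-MEM + 10% FBS with G418. Compounds from DMSO stocks, diluted in D-MEM, DMSO at most 1%, tested at final 10^3, 10^2, […]. Cell-ELISA for NS3 with anti-NS3 10E5/24 MAb, in triplicate. Parental Huh-7 cells give the background. EC50 from Hill-equation fit of NS3 signal reduction. IFN-α positive control.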

SMILES strings stand for the structures.

For the molecule `CNC1=C(C(C)=O)COC1=O`, the CC50 (commonly the concentration that lowers cell viability or growth by half) at 20 h in data set [1] is above 1000 µM. The EC50 – broadly, the concentration giving half of the maximal effect – in the data set on Hepatitis C virus came to 521 µM.
As for `CNC1=C(C(=O)OC)C(C)OC1O` (stereo not drawn), the CC50 at 20 h in data set [1] was above 1000 µM. Besides, the EC50 in the data set on Hepatitis C virus was determined as 66 µM.
`CNC1=C(C(=O)OC)C(C)OC1=O` (stereo not drawn) showed a CC50 at 20 h in data set [1] above 1000 µM. In addition, the EC50 with Hepatitis C virus came out at 525 µM.
In turn, `CCOC(=O)C1=C(NC)C(=O)OC1C(=O)OCC` (stereo not drawn) had a CC50 at 20 h in data set [1] above 1000 µM. This molecule also displayed an EC50 in the data set with Hepatitis C virus above 1000 µM.
`COC(=O)C1=C(NCc2ccccc2)C(=O)OC1C` (stereo not drawn) had a CC50 at 20 h in data set [1] above 1000 µM. The EC50 with Hepatitis C virus is above 1000 µM.
In turn, `CNC1=C(C(=O)Nc2ccccc2)C(C)OC1=O` (stereo not drawn) showed a CC50 at 20 h in data set [1] above 1000 µM. For the same molecule, the midpoint of the response in the data set with Hepatitis C virus, the EC50, lay at 19 µM.
The matching figures for `CNC1=C(c2ccccc2)C(c2ccccc2)OC1=O` (stereo not drawn): 28 µM and 17 µM.
As to `O=C(O)c1nc(-c2cccs2)nc(O)c1O`, in the data set with Hepatitis C virus, it took 9.3 µM to reach a half-maximal effect (EC50) and it took 0.15 µM to reach half-maximal inhibition (IC50).
`CNC1=C(C(C)=O)C(C)OC1=O` (stereo not drawn): it took 819 µM to reach half-maximal cytotoxicity in data set [1] (CC50 at 20 h). Moreover, in the data set on Hepatitis C virus, the EC50 was 132 µM.
